Reference: ChEMBL document CHEMBL4364341, “Radiosensitization of Head and Neck Squamous Cell Carcinoma (HNSCC) by a Podophyllotoxin” (ACS Med Chem Lett, 2019)
Calls of active or inactive are those of the source. The rule behind the calls is not given here.

Columns and labels:
FaDu [1] = experiment: Synergistic antiproliferative activity against human FADU cells assessed as reduction in colony formation unit followed by irradiation with 5 Gy IR and measured after 10 to 14 days by crystal violet staining based assay; format: functional, cell-based
SCC-25 [2] = experiment: Synergistic induction of cell cycle arrest in human SCC25 cells assessed as decrease in accumulation at G0/G1 phase at 0.5 uM followed irradiation with 5Gy IR incubated for 24 hrs by propidium iodide staining based flow cytometry; format: functional
How it was run: (§1)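 FaDu or SCC-25 cells, untreated, given 5 Gy IR, drug, or drug plus 5 Gy. Cell-cycle distribution by propidium iodide staining and flow cytometry at 6 h and 24 h after treatment. G0/G1, S and G2/M fractions compared with control by t test.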

FaDu [3] = experiment: Antiproliferative activity against human FADU cells assessed as reduction in cell viability at 1 uM after 6 days by MTT assay relative to control; format: functional; conditions: 144 h
How it was run: (§2)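 FaDu or SCC-25 cells were grown in DMEM with 10% FBS at 37 °C and 5% CO2. They were seeded at 1000 cells/well in 96-well plates for 24 h, then dosed with compound (fresh DMSO stock diluted in medium) or vehicle. After 1 h, X-rays were given with a sliding 5 mm lead shield, so one plate held 0, 2.5, 5 and 10 Gy columns. After 6 days, MTT (0.5 mg/mL, 45 min) was added, then DMSO, and A570 was read. Values were normalised to the unirradiated vehicle control. Fractional inhibition = 1 − surviving fraction.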

FaDu [4] = experiment: Synergistic antiproliferative activity against human FADU cells assessed as fractional inhibition at 0.05 uM preincubated for 1 hr followed by irradiation with 5 Gy IR and measured after 6 days by MTT assay (reference value: 0.097); format: functional; how it was run: as §2
FaDu [5] = experiment: Synergistic antiproliferative activity against human FADU cells assessed as fractional inhibition at 0.005 uM preincubated for 1 hr followed by irradiation with 10 Gy IR and measured after 6 days by MTT assay (reference value: 0.388); format: functional; how it was run: as §2
FaDu [6] = experiment: Synergistic antiproliferative activity against human FADU cells assessed as combination index at 0.5 uM preincubated for 1 hr followed by irradiation with 5 Gy IR and measured after 6 days by MTT assay; format: functional
How it was run: (§3)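 Combination index was calculated by the Chou–Talalay median-effect method from the 6-day MTT viability data of the single-plate compound/X-ray (2.5, 5, 10 Gy) design. CI < 1 denotes synergy, CI = 1 additivity and CI > 1 antagonism.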

FaDu [7] = experiment: Synergistic antiproliferative activity against human FADU cells assessed as combination index at 0.5 uM preincubated for 1 hr followed by irradiation with 10 Gy IR and measured after 6 days by MTT assay; format: functional; how it was run: as §3
FaDu [8] = experiment: Synergistic antiproliferative activity against human FADU cells assessed as combination index at 5 uM preincubated for 1 hr followed by irradiation with 10 Gy IR and measured after 6 days by MTT assay; format: functional; how it was run: as §3
SCC-25 [9] = experiment: Antiproliferative activity against human SCC25 cells assessed as fractional inhibition at 0.5 uM after 6 days in absence of irradiation by MTT assay; format: functional; how it was run: as §2
SCC-25 [10] = experiment: Synergistic antiproliferative activity against human SCC25 cells assessed as fractional inhibition at 0.05 uM preincubated for 1 hr followed by irradiation with 5 Gy IR and measured after 6 days by MTT assay (reference value: 0.133); format: functional
How it was run: (§4)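 SCC-25 cells seeded 1000/well in 96-well plates in DMEM/10% FBS and left 24 h. Drug or vehicle added, then after 1 h X-irradiated to 2.5, 5 or 10 Gy on one plate using a shifted lead shield. Plates incubated 6 days, then MTT (0.5 mg/mL, 45 min), DMSO solubilisation, absorbance at 570 nm. Fractional inhibition = 1 − fraction of surviving cells.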

SCC-25 [11] = experiment: Synergistic antiproliferative activity against human SCC25 cells assessed as fractional inhibition at 5 uM preincubated for 1 hr followed by irradiation with 5 Gy IR and measured after 6 days by MTT assay (reference value: 0.133); format: functional; how it was run: as §4
SCC-25 [12] = experiment: Synergistic antiproliferative activity against human SCC25 cells assessed as fractional inhibition at 0.005 uM preincubated for 1 hr followed by irradiation with 10 Gy IR and measured after 6 days by MTT assay (reference value: 0.347); format: functional; how it was run: as §4
SCC-25 [13] = experiment: Synergistic antiproliferative activity against human SCC25 cells assessed as combination index at 0.005 uM preincubated for 1 hr followed by irradiation with 2.5 Gy IR and measured after 6 days by MTT assay; format: functional
How it was run: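 SCC-25 cells grown in DMEM with 10% FBS at 37 °C, 5% CO2, seeded 1000 cells/well in 96-well plates and left 24 h. Drug in DMSO, diluted in complete medium, added 1 h before X-irradiation. A movable 5 mm lead shield gave 0, 2.5, 5 or 10 Gy on one plate. After 6 days, MTT readout at 570 nm. Combination index by Chou–Talalay from viability data.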

SCC-25 [14] = experiment: Synergistic antiproliferative activity against human SCC25 cells assessed as combination index at 0.005 uM preincubated for 1 hr followed by irradiation with 10 Gy IR and measured after 6 days by MTT assay; format: functional; how it was run: as §3
FaDu [15] = experiment: Synergistic induction of cell cycle arrest in human FADU cells at 0.5 uM followed by irradiation with 5Gy IR incubated for 6 hrs by propidium iodide staining based flow cytometry; format: functional; how it was run: as §1
FaDu [16] = experiment: Synergistic induction of cell cycle arrest in human FADU cells assessed as decrease in accumulation at G0/G1 phase at 0.5 uM followed irradiation with 5Gy IR incubated for 24 hrs by propidium iodide staining based flow cytometry; format: functional; how it was run: as §1
FaDu [17] = experiment: Synergistic induction of cell cycle arrest in human FADU cells assessed as increase in accumulation at G2/M phase at 0.5 uM followed irradiation with 5Gy IR incubated for 24 hrs by propidium iodide staining based flow cytometry; format: functional; how it was run: as §1
SCC-25 [18] = experiment: Synergistic induction of cell cycle arrest in human SCC25 cells at 0.5 uM followed by irradiation with 5Gy IR incubated for 6 hrs by propidium iodide staining based flow cytometry; format: functional; how it was run: as §1
SCC-25 [19] = experiment: Synergistic induction of apoptosis in human SCC25 cells at 0.5 uM followed irradiation with 5Gy IR incubated for 48 hrs by annexin V FITC and propidium iodide staining based flow cytometry; format: functional
How it was run: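 FaDu or SCC-25 cells, untreated, given 5 Gy IR, drug, or both. Apoptotic cells measured by annexin V flow cytometry 48 h after treatment. Percentage compared with control by t test.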

FaDu [20] = experiment: Synergistic induction of cell cycle arrest in human FADU cells assessed as decrease in cyclin B1 at 0.5 uM followed by irradiation with 5 Gy IR incubated for 48 hrs by immunoblot analysis; format: functional, cell-based
How it was run: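 FaDu cells received drug, 5 Gy IR, or both; vehicle-only controls. Lysates collected after 48 h and immunoblotted with primary antibodies to NRF2, cyclin B1, CDK1, Bax and Bcl-2. Membranes stripped and reprobed for beta-actin as loading control.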

FaDu [21] = experiment: Induction of apoptosis in human FADU cells assessed as increase in Bax at 0.5 uM followed by irradiation with 5 Gy IR incubated for 48 hrs by immunoblot analysis; format: functional, cell-based
How it was run: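 FaDu cells received compound at 0.5 μM, 5 Gy IR, or both. After 48 h, lysates were immunoblotted for NRF2, cyclin B1, CDK1, Bax and Bcl-2. Membranes were then stripped and reprobed for β-actin as the loading control.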

## COc1ccc2c(c1)N(CCO)C1=C(C(=O)OC1)C2c1ccccc1 (configuration not stated)
FaDu [1]
  inhibition: Dose-dependent effect
FaDu [1]; light or radiation study
  IC50: 496 nM
SCC-25 [2]
  Activity: Active
FaDu [3]
  inhibition at 1 µM: 20%
FaDu [4]
  fractional inhibitory concentration index (FICI): 0.239
FaDu [5]
  fractional inhibitory concentration index (FICI): 0.346
FaDu [6]
  CI: 0.603
FaDu [7]
  CI: 0.319
FaDu [8]
  CI: 0.314
SCC-25 [9]
  fractional inhibitory concentration index (FICI): 0.361
SCC-25 [10]
  fractional inhibitory concentration index (FICI): 0.05
SCC-25 [11]
  fractional inhibitory concentration index (FICI): 0.728
SCC-25 [12]
  fractional inhibitory concentration index (FICI): 0.388
SCC-25 [13]
  CI: 1.216
SCC-25 [14]
  CI: 1.021
FaDu [15]
  Activity: inactive
FaDu [16]
  Activity: Active
FaDu [17]
  fold change (FC): 2
SCC-25 [18]
  Activity: inactive
SCC-25 [19]
  fold change (FC): 7
FaDu [20]
  Activity: Active
FaDu [21]
  Activity: Active
